Results taken from ChEMBL document CHEMBL3351748, “Synthesis and anticonvulsant activity of novel purine derivatives” (Eur J Med Chem, 2014).
Activity calls are given as the source filed them. The calls are words filed in the database; no cut-off is given here.

How the values were obtained:
Mus musculus [1] = assay: Anticonvulsant activity in Kunming mouse assessed as protection against MES-induced seizures at 30 mg/kg, ip after 0.5 hrs by MES test; type: functional, organism-based; parameters: dose 30 mg/kg
Summary of the method: (§1)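 KunMing mice (18-22 g), compounds in DMSO given i.p. at 30 and 100 mg/kg, 3 animals per dose. Examined 0.5 h after dosing; current applied 0.2 s through corneal electrodes. Protection scored as abolition of hind-leg tonic maximal extension; reported as animals protected/animals tested.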

Mus musculus [2] = assay: Anticonvulsant activity in Kunming mouse assessed as protection against MES-induced seizures at 100 mg/kg, ip after 0.5 hrs by MES test; type: functional, organism-based; parameters: dose 100 mg/kg; summary of the method: as §1
[3] = Toxicity in ip dosed Kunming mouse assessed as inability of animal to maintain equilibrium on rod for at least 1 min in each trial by rotarod test; type: organism-based; settings: in vivo
Summary of the method: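 Mice pre-trained on a rotarod (3.2 cm diameter, 10 rpm), then dosed i.p. Neurotoxicity scored as failure to keep balance on the rod for at least 1 min in each trial. TD50 is the dose giving minimal neurotoxicity in 50% of animals.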

Mus musculus [4] = assay: Protective index, ratio of intraperitoneal neurotoxic TD50 against Kunming mouse by rotarod test to intraperitoneal anticonvulsant ED50 in Kunming mouse by MES test
Summary of the method: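 Protective index is TD50/ED50. Both come from i.p. dosing in KunMing mice: ED50 from protection of hind-leg tonic extension in the 0.5 h MES test, TD50 from failure to stay 1 min on the 10 rpm rotarod.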

Mus musculus [5] = assay: Anticonvulsant activity in ip dosed Kunming mouse assessed as protection against MES-induced seizures after 0.5 hrs by MES test; type: functional
Summary of the method: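 KunMing mice (18-22 g) dosed i.p., compounds dissolved in DMSO; corneal-electrode shock (0.2 s) 30 min after administration. Endpoint is abolition of hind-leg tonic extension. ED50 is the dose protecting 50% of animals, given with 95% confidence intervals.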

Mus musculus [6] = assay: Anticonvulsant activity in orally dosed Kunming mouse assessed as protection against MES-induced seizures after 1.5 hrs by MES test; settings: po
Mus musculus [7] = organism: Mus musculus; assay: Protective index, ratio of oral neurotoxic TD50 against Kunming mouse by rotarod test to oral anticonvulsant ED50 in Kunming mouse by MES test
Mus musculus [8] = assay: Anticonvulsant activity in Kunming mouse assessed as protection against sc-PTZ-induced tonic seizures 50 mg/kg, sc administered 30 mins before PTZ injection; type: functional; settings: route subcutaneous
Summary of the method: (§2)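 Mice, 10 per group, dosed at 50 mg/kg. PTZ 85 mg/kg in saline given s.c. 30 min later. Animals housed individually and watched for 0.5 h. Clonic seizures, tonic seizures (usually maximal hind-leg extension) and deaths counted as percent inhibition.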

[9] = Toxicity in orally dosed Kunming mouse assessed as inability of animal to maintain equilibrium on rod for at least 1 min in each trial by rotarod test; type: organism-based; settings: in vivo, po
Summary of the method: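 Rotarod test (3.2 cm rod, 10 rpm) in trained mice after oral dosing in 0.5% methylcellulose, tested at the 1.5 h time of peak effect. Toxicity is failure to stay on the rod for at least 1 min per trial. TD50 is the median dose for minimal neurotoxicity.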

Mus musculus [10] = assay: Anticonvulsant activity in Kunming mouse assessed as protection against sc-PTZ-induced clonic seizures 50 mg/kg, sc administered 30 mins before PTZ injection; type: functional; settings: route subcutaneous; summary of the method: as §2
Mus musculus [11] = assay: Anticonvulsant activity in Kunming mouse assessed as protection against sc-PTZ-induced mortality 50 mg/kg, sc administered 30 mins before PTZ injection; type: functional; settings: route subcutaneous
Summary of the method: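 KunMing mice (18–22 g), 10 per group, given test agent dissolved in DMSO. Thirty minutes later, PTZ 85 mg/kg in saline was injected s.c. Animals were held in individual cages and watched for 0.5 h. Clonic seizures, tonic seizures and deaths were counted, and mortality was expressed as % inhibition.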

Mus musculus [12] = assay: Anticonvulsant activity in orally dosed Kunming mouse assessed as time of peak effect for protection against MES-induced seizures […] by MES test; type: functional

| SMILES | Activity (Mus musculus [1]) | Activity (Mus musculus [2]) | TD50 at 1 min [3] [mg/kg] | Ratio TD50/ED50 (Mus musculus [4]) | ED50 (Mus musculus [5]) [mg/kg] | also measured |
| --- | --- | --- | --- | --- | --- | --- |
| Clc1ccccc1Cn1cnc2c(-n3cncn3)ncnc21 | inactive | – | – | – | – | – |
| Cc1ccc(Cn2cnc3c2ncn2cnnc32)cc1 | inactive | inactive | – | – | – | – |
| COc1ccc(Cn2cnc3c(-n4cncn4)ncnc32)cc1 | inactive | inactive | – | – | – | – |
| Clc1ccc(Cn2cnc3c(-n4cncn4)ncnc32)cc1 | inactive | inactive | – | – | – | – |
| CCCCCCCCCCn1cnc2c(-n3ccnc3)ncnc21 | inactive | Active | – | – | – | – |
| CCCCCn1cnc2c1ncn1cnnc21 | inactive | Active | – | – | – | – |
| Clc1ccccc1Cn1cnc2c1ncn1cnnc21 | inactive | Active | 315 | 6.1 | 51.9 | – |
| Clc1ccc(Cn2cnc3c2ncn2cnnc32)cc1 | inactive | inactive | – | – | – | – |
| Fc1ccccc1Cn1cnc2c1ncn1cnnc21 | inactive | Active | – | – | – | – |
| c1ccc(Cn2cnc3c(-n4cncn4)ncnc32)cc1 | inactive | Active | 315 | 4.7 | 66.6 | – |
| Fc1cccc(Cn2cnc3c2ncn2cnnc32)c1 | inactive | inactive | – | – | – | – |
| CCCCn1cnc2c1ncn1cnnc21 | inactive | inactive | – | – | – | – |
| CCCCCCn1cnc2c(-n3cncn3)ncnc21 | inactive | Active | 210 | 4.8 | 43.9 | – |
| Fc1ccccc1Cn1cnc2c(-n3cccn3)ncnc21 | inactive | Active | – | – | – | – |
| CCCCCCCn1cnc2c1ncn1cnnc21 | inactive | Active | – | – | – | – |
| CCCCCn1cnc2c(-n3cncn3)ncnc21 | inactive | – | – | – | – | – |
| Fc1ccc(Cn2cnc3c(-n4cncn4)ncnc32)cc1 | inactive | inactive | – | – | – | – |
| CCCCCCCCn1cnc2c1ncn1cnnc21 | inactive | Active | – | – | – | – |
| CCCCCCCCCCCCn1cnc2c(-n3cncn3)ncnc21 | inactive | – | – | – | – | – |
| NC(=O)N1c2ccccc2C=Cc2ccccc21 [CARBAMAZEPINE] | – | – | – | 6.4 | 11.8 | ED50 (Mus musculus [6]): 27.3 mg/kg; Ratio TD50/ED50 (Mus musculus [7]): 12; inhibition in vivo at 50 mg/kg (Mus musculus [8]): 100%; TD50 at 1 min [9]: 329 mg/kg; inhibition in vivo at 50 mg/kg (Mus musculus [10]): 0%; inhibition in vivo at 50 mg/kg (Mus musculus [11]): 80% |

| SMILES | Activity (Mus musculus [1]) | Activity (Mus musculus [2]) | TD50 at 1 min [3] [mg/kg] | Ratio TD50/ED50 (Mus musculus [4]) | ED50 (Mus musculus [5]) [mg/kg] | also measured |
| --- | --- | --- | --- | --- | --- | --- |
| CCCCCCCn1cnc2c(-n3cncn3)ncnc21 | Active | Active | 105 | 3.3 | 31.5 | – |
| CCCCCCCCCCn1cnc2c1ncn1cnnc21 | inactive | inactive | – | – | – | – |
| CCCCCCCCn1cnc2c(-n3cncn3)ncnc21 | Active | Active | 247 | 7.4 | 33.2 | – |
| CCCCCCCCCCn1cnc2c(Sc3ncn[nH]3)ncnc21 | inactive | inactive | – | – | – | – |
| Fc1ccc(Cn2cnc3c2ncn2cnnc32)cc1 | inactive | inactive | – | – | – | – |
| CCCCCCCCCCn1cnc2c(-n3cncn3)ncnc21 | Active | Active | > 700 | >25.6 | 23.4 | ED50 (Mus musculus [6]): 39.4 mg/kg; Ratio TD50/ED50 (Mus musculus [7]): >38.1; Time (Mus musculus [12]): 1.5 h; inhibition in vivo at 50 mg/kg (Mus musculus [8]): 90%; TD50 at 1 min [9]: > 1500 mg/kg; inhibition in vivo at 50 mg/kg (Mus musculus [10]): 20%; inhibition in vivo at 50 mg/kg (Mus musculus [11]): 70% |
| Fc1ccccc1Cn1cnc2c(-n3cncn3)ncnc21 | Active | Active | 449 | 15 | 29.9 | – |
| CCCCCCCCCCn1cnc2c(-n3cccn3)ncnc21 | inactive | Active | 241 | 3.6 | 66.5 | – |
| CCCCCCn1cnc2c1ncn1cnnc21 | inactive | Active | 102 | 2 | 51.2 | – |
| Cc1ccc(Cn2cnc3c(-n4cncn4)ncnc32)cc1 | inactive | inactive | – | – | – | – |
| Cc1cn(-c2ncnc3c2ncn3Cc2ccccc2F)cn1 | inactive | inactive | – | – | – | – |
| Fc1ccccc1Cn1cnc2c(-n3ccnc3)ncnc21 | inactive | Active | 115 | 1.8 | 61.4 | – |
| c1ccc(Cn2cnc3c2ncn2cnnc32)cc1 | inactive | Active | – | – | – | – |
| Fc1cccc(Cn2cnc3c(-n4cncn4)ncnc32)c1 | inactive | Active | 384 | 8.3 | 45.9 | – |
| Fc1ccccc1Cn1cnc2c(Sc3ncn[nH]3)ncnc21 | inactive | inactive | – | – | – | – |
| CCCCCCCCCCCCCCn1cnc2c(-n3cncn3)ncnc21 | inactive | inactive | – | – | – | – |
| COc1ccc(Cn2cnc3c2ncn2cnnc32)cc1 | inactive | inactive | – | – | – | – |
| CCCCCCCCCCn1cnc2c(-n3cnc(C)c3)ncnc21 | inactive | Active | 196 | 2.9 | 67.5 | – |
| Clc1cccc(Cn2cnc3c2ncn2cnnc32)c1 | inactive | inactive | – | – | – | – |
| Clc1cccc(Cn2cnc3c(-n4cncn4)ncnc32)c1 | inactive | Active | 488 | 7.5 | 65.4 | – |
